Article PMC3828522 (Genes & Development, 2013)
Where a chain is given by its changes, count along the chain named. In names and notes the source's numbering stands.

B1: Pho: full-length Drosophila Pleiohomeotic, PRE-binding PcG protein (protein, UniProt Q8ST83 1-520, looked up)
chain: MAYERFGIILQSEQYDEDIGNTKVNQKMNEGNHYDLHRKNAFDRIIHSESKKGDNVINYNIHENDKIKAADNIFSSKLKMNPNMSYEMNINCFKNIGYGENQETSKVLTNSLSNNDINTEESGVVDKNSPFLTLGTTILNSNGKSRRWEQKLVHIKTMEGEFSVTMWASGISDDEYSGSDQIVGASDLLKGKEEFGIDGFTSQQNKEYQKMESKFTNAQTLEMPHPISSVQIMDHLIKERGNLSQENNISERILSKTTLSFEEPILLPDSSSIELVNETAAMTINNHRTLSNHTGNTGDLHALPSSVPFRIGLHEGQVNDCLSTISQSTHQDNTDSTGCGEMNLSEVTVSYTNDKKIACPHKGCNKHFRDSSAMRKHLHTHGPRVHVCAECGKAFVESSKLKRHQLVHTGEKPFQCTFEGCGKRFSLDFNLRTHVRIHTGDRPFVCPFDACNKKFAQSTNLKSHILTHAKAKRNTSISGKSGCSNAESNSQSEDTSANYVKVELQDSVTENHVPFVVYAD
modifications: full-length
B2: Sfmbt^G635K/A638E: full-length Sfmbt with G635K/A638E mutations (protein)
chain: MNPSELRMMWMSSQYNSERITLEDAATLLGHPTVGLSVMEDLSAHQPTLDMNPMMSLMGGDFTGQAAATAAALGVQPGTLIATNSNNLYGFAHMGGLQQQLLQQSAAAAVFQNYAEAMDNDVENGMVGMAMEAVVDDDDQVYGQRDNNFDDNGSELEPKQEIINIDDFVMMNEDNNSYDGTDFMTSSDKDISQSSSSCMAQMPGSLGVPGVEHDLLVPLPDGLLHHKLLGTTLVPAMGTLNGNAFGNIMVSTENTSSKQMQRTYSTAKGANSTATTATCSASTSSALRSQRKTRKIEPVNRPGLVLKTPIAYRGNIDPSVIPIQKDGMAVCKRCGAIGVKHTFYTKSRRFCSMACARGELYSLVLNTKMEGDQATTSSPDPGAGSESADLPGDQQQSQSDIELDLHAAHIKNANYRFRITDQSKITQLNSFGEPMSMGGDAAANNVQMAADETIAALNGGAVGDATAPGSTEEGASTPNSYLSAAPTPKALRLFKDIYPQDDLPQIPKYERLPVPCPQMEKIISIRRRMYDPTHSYDWLPRLSKENFNAAPVTCFPHAPGCEVWDNLGVGMKVEVENTDCDSIEVIQPGQTPTSFWVATILEIKGYKALMSYEGFDTDSHDFWVNLCNAEVHSVKWCETRGKPLIPPRTIEHKYKDWKDFLVGRLSGARTLPSNFYNKINDSLQSRFRLGLNLECVDKDRISQVRLATVTKIVGKRLFLRYFDSDDGFWCHEDSPIIHPVGWATTVGHNLAAPQDYLERMLAGREAMIEVHEDDATIELFKMNFTFDEYYSDGKTNSFVEGMKLEAVDPLNLSSICPATVMAVLKFGYMMIRIDSYQPDASGSDWFCYHEKSPCIFPAGFCSVNNISVTPPNGYDSRTFTWEGYLRDTGAVAAGQHLFHRIIPDHGFEVGMSLECADLMDPRLVCVATVARVVGRLLKVHFDGWTDEYDQWLDCESADIYPVGWCVLVNHKLEGPPRVAHQQAPKPAPKPKIQRKRKPKKGAAGGKTPTDNNTQSVKSRTIALKTTPHLPKLSIKLELKPEHHNAAFYENNQPEEEGDEEDPDADGDGDGSTSHISEQSTTQSSSDLIAGSGSGSGSASLVTLATGSNKTNSSATNNKYIPRLADIDSSEPHLELVPDTWNVYDVSQFLRVNDCTAHCDTFSRNKIDGKRLLQLTKDDIMPLLGMKVGPALKISDLIAQLKCKVNPGRARSHKTNKSPFL
B3: Sfmbt^G635K/A638E-CTAP: Sfmbt double point mutant with C-terminal TAP tag, expressed from transgene (protein)
chain: B2 chain
modifications: left off: TAP tag, C-terminal, kept
B4: Sfmbt-CTAP: wild-type Sfmbt with C-terminal tandem affinity purification tag, expressed from transgene (protein)
chain: B2 chain with K635G, E638A
modifications: left off: TAP tag, C-terminal, kept
B5: Sfmbt 4MBT domain: four malignant brain tumor (4MBT) domain of Drosophila Sfmbt (protein, UniProt Q9VK33 532-980, looked up, fragment)
chain: PTHSYDWLPRLSKENFNAAPVTCFPHAPGCEVWDNLGVGMKVEVENTDCDSIEVIQPGQTPTSFWVATILEIKGYKALMSYEGFDTDSHDFWVNLCNAEVHSVGWCATRGKPLIPPRTIEHKYKDWKDFLVGRLSGARTLPSNFYNKINDSLQSRFRLGLNLECVDKDRISQVRLATVTKIVGKRLFLRYFDSDDGFWCHEDSPIIHPVGWATTVGHNLAAPQDYLERMLAGREAMIEVHEDDATIELFKMNFTFDEYYSDGKTNSFVEGMKLEAVDPLNLSSICPATVMAVLKFGYMMIRIDSYQPDASGSDWFCYHEKSPCIFPAGFCSVNNISVTPPNGYDSRTFTWEGYLRDTGAVAAGQHLFHRIIPDHGFEVGMSLECADLMDPRLVCVATVARVVGRLLKVHFDGWTDEYDQWLDCESADIYPVGWCVLVNHKLEGPPRVAH
modifications: 4MBT domain

What was measured:
[1] = test system: Sfmbt 4MBT, Ser633 and Ser673 mutated into proline; assay: GST pull-down and SPR, Sfmbt Ser633/Ser673 to proline mutant; type: binding, Drosophila; conditions: relative to wild type
How it was run: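 Mutant and wild-type 6xHis-tagged Sfmbt 4MBT expressed in E. coli. GST pull-down: GST-Pho spacer (E. coli, GST column plus gel filtration) on beads with 4MBT, 2 h at 4°C in 50 mM Tris-HCl, 150 mM NaCl, 1 mM DTT; three washes, boiled in Laemmli buffer.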

[2] = test system: double-stranded Pho DNA-binding site; assay: EMSA, DNA binding; design: species or system Drosophila; conditions: ^32P end-labeled probe, protein without partner
Scm = assay: Pho:Scm complex formation in vitro; type: binding, Drosophila; conditions: Supplemental Fig. S5C
[3] = test system: Flag-tagged Pho (full-length); assay: Anti-Flag affinity purification of full-length Pho-Flag:Sfmbt complexes; type: binding, Drosophila; conditions: coimmunoprecipitation, full-length proteins, baculovirus system
How it was run: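 Full-length Pho-Flag with wild-type or mutant Sfmbt expressed and purified in a baculovirus system. Cells lysed by three sonication cycles (30 bursts, 30 sec on ice each). Complexes isolated by anti-Flag affinity purification; bound proteins detected by Western blot with the indicated antibodies.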

endogenous Pho = assay: Pull-down of Sfmbt-CTAP proteins from embryo nuclear extracts; type: binding, Drosophila; conditions: nuclear extracts of 0- to 12-h-old embryos, IgG sepharose, Western blot
[4] = test system: Ubx misexpression in Sfmbt^1 homozygous cell clones; assay: Genetic rescue assay, repression of Ubx in Sfmbt^1 homozygous clones; type: in vivo, Drosophila; conditions: imaginal disc
PREs of PcG target genes = assay: ChIP of Sfmbt-CTAP proteins at PREs; type: in vivo, Drosophila
How it was run: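 Sfmbt-CTAP transgenes (wild-type, G635K/A638E double mutant, ΔMBT1 truncation) expressed ubiquitously via daughterless-Gal4 in wild-type third instar larvae. Chromatin from imaginal discs and brains; TAP-tagged proteins immunoprecipitated with peroxidase anti-peroxidase via the protein A moiety. Triplicate ChIPs from three independent chromatin preparations per genotype. qPCR read-out given as mean percentage of input precipitated per region, ±SD.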

Row | Molecule | mobility shift / association with DNA [2] | coimmunoprecipitation of endogenous Pho (endogenous Pho) | repression of Ubx in Sfmbt^1 mutant clones [4] | further results
1 | B1 | induces a mobility shift | – | – | binding affinity change, Ser633 and Ser673 to proline [1]: twofold decrease in the binding affinity; stable complex formation with Scm in vitro (Scm): fails to form a stable complex
2 | B2 | – | – | – | interaction with Flag-tagged Pho [3]: completely failed to interact
3 | B3 | – | only poorly coimmunoprecipitated | severely compromised repressor activity | reduction of ChIP signals at Ubx PREs (PREs of PcG target genes): reduced only twofold to threefold
4 | B4 | – | robustly coimmunoprecipitated | rescues repression of Ubx | –
5 | B5 | fails to stably associate with DNA | – | – | –
